The source of these data is ChEMBL document CHEMBL3797143, “Novel S1P1 receptor agonists - Part 5: From amino-to alkoxy-pyridines” (Eur J Med Chem, 2016).

In general, EC50 refers to the midpoint of the concentration-response curve. A word on the half-life: it is the time needed for the level to fall by half in the phase considered.

Active and inactive are the calls of the source.

In data set [1] the target is Sphingosine 1-phosphate receptor 3 (Homo sapiens, UniProt Q99500). The data set is described as follows: Agonist activity at human recombinant S1PR3 expressed in CHO cell membranes incubated for 30 mins by [35S]GTPgammaS binding assay in presence of GDP. The class given is functional. In short, it runs like this: (§1)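 Membranes from CHO cells expressing recombinant human S1P1 or S1P3. Compounds were preincubated with membranes for 30 min at room temperature. Reaction stopped by filtration, membrane-bound 35S-GTPγS counted. Geometric mean of ≥3 independent runs.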

Data set [2] concerns Rattus norvegicus. The data set is described as follows: Time duration of maximum lymphocyte count reduction in Wistar rat at 10 mg/kg administered via oral gavage. The class given is functional. An outline of the steps: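 Duration of action is the latest sampling time at which maximal lymphocyte-count reduction was still seen. Male Wistar rats received 10 mg/kg orally, and blood lymphocytes were counted before dosing and at 3, 6 and 24 h (later times in some cases). Mean of 6-8 animals.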

The target of data set [3] is Sphingosine 1-phosphate receptor 1 (Homo sapiens, UniProt P21453). The data set is described as follows: Agonist activity at human recombinant S1PR1 expressed in CHO cell membranes incubated for 30 mins by [35S]GTPgammaS binding assay in presence of GDP. The class given is functional. In short, it runs like this: as §1
On the technique in general: GTPγS is a poorly hydrolysed GTP analogue; its binding reports G protein activation.

Data set [4] concerns Rattus norvegicus. Nature of the data set: Decrease in peripheral blood lymphocyte count in Wistar rat at 10 mg/kg administered via oral gavage measured after 3 hrs. Set-up: scale not given: the % may be the effect or the level left. The class given is functional. In short, it runs like this: (§2)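 Male Wistar rats (RccHan:WIST) were given 10 mg/kg orally by gavage in vehicle containing 5% DMSO. Blood drawn by sublingual vein puncture under isoflurane before dosing and at the listed times after dosing. Lymphocytes counted on a haematology analyser. Results are % change from baseline, mean of 6-8 animals.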

In data set [5] the test system is Rattus norvegicus. The data set is described as follows: Decrease in peripheral blood lymphocyte count in Wistar rat at 10 mg/kg administered via oral gavage measured after 24 hrs. The class given is functional. Further details: scale not given: the % may be the effect or the level left. In short, it runs like this:
as §2

Data set [6] concerns Rattus norvegicus. Nature of the data set: Decrease in peripheral blood lymphocyte count in Wistar rat at 10 mg/kg administered via oral gavage measured after 6 hrs. The class given is functional. Set-up: scale not given: the % may be the effect or the level left. An outline of the steps:
as §2

Data set [7] deals with Rattus norvegicus. Nature of the data set: Decrease in peripheral blood lymphocyte count in Wistar rat at 10 mg/kg administered via oral gavage measured after 48 hrs. The class given is functional. Set-up: scale not given: the % may be the effect or the level left. An outline of the steps:
as §2

Data set [8] has as its system Rattus norvegicus. Nature of the data set: Decrease in peripheral blood lymphocyte count in Wistar rat at 10 mg/kg administered via oral gavage measured after 144 hrs. The class given is functional. Further details: scale not given: the % may be the effect or the level left. An outline of the steps: as §2
Data set [9] can be described thus: Phototoxicity in Balb/c mouse 3T3 clone A31 cells assessed as inhibition of cell viability measured as photo irritancy factor at 0.05 to 100 uM preincubated for 1 hr followed by UVA irradiation measured after 24 hrs by neutral red uptake assay relative to control. The class given is functional.
Data set [10] can be described thus: Phototoxicity in Balb/c mouse 3T3 clone A31 cells assessed as AUC of UV spectra between 310 and 350 nm normalized to compound concentration at 0.05 to 100 uM preincubated for 1 hr followed by UVA irradiation measured after 24 hrs by neutral red uptake assay relative to control. The class given is functional.
Data set [11] can be described thus: Plasma concentration in Wistar rat at 10 mg/kg administered via oral gavage measured after 96 hrs by LC-MS/MS analysis. The class given is ADME, organism-based. An outline of the steps: (§3)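 Male Wistar rats received 10 mg/kg orally by gavage. Blood was drawn at the listed times into EDTA tubes, and plasma was prepared by centrifugation at 3000 g for 10 min at 4 °C. Limit of quantification 3 nM.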

Data set [12] is described as follows: Plasma concentration in Wistar rat at 10 mg/kg administered via oral gavage measured after 24 hrs by LC-MS/MS analysis. The class given is ADME, organism-based. An outline of the steps:
as §3

Data set [13] is described as follows: Plasma concentration in Wistar rat at 10 mg/kg administered via oral gavage measured after 3 hrs by LC-MS/MS analysis. The class given is ADME, organism-based. An outline of the steps: as §3
A short description of data set [14]: Half life in Wistar rat at 10 mg/kg administered via oral gavage by LC-MS/MS analysis. The class given is ADME, organism-based. The conditions noted are these: in vivo. In short, it runs like this: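 Oral half-life was calculated from plasma concentrations measured in the lymphocyte-count study, in which male Wistar rats received 10 mg/kg orally. Plasma was prepared from EDTA blood by centrifugation at 3000 g for 10 min at 4 °C.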

The nature of data set [15]: Plasma concentration in Wistar rat at 10 mg/kg administered via oral gavage measured after 6 hrs by LC-MS/MS analysis. The class given is ADME, organism-based. An outline of the steps:
as §3

A short description of data set [16]: Plasma concentration in Wistar rat at 10 mg/kg administered via oral gavage measured after 144 hrs by LC-MS/MS analysis. The class given is ADME, organism-based. In short, it runs like this: as §3
Data set [17] has as its system Rattus norvegicus. Nature of the data set: Decrease in peripheral blood lymphocyte count in Wistar rat at 10 mg/kg administered via oral gavage measured after 96 hrs. The class given is functional. Further details: scale not given: the % may be the effect or the level left. In short, it runs like this:
as §2

Data set [18] can be described thus: Plasma concentration in Wistar rat at 10 mg/kg administered via oral gavage measured after 72 hrs by LC-MS/MS analysis. The class given is ADME, organism-based. An outline of the steps: as §3
Data set [19] has as its system Rattus norvegicus. Nature of the data set: Decrease in peripheral blood lymphocyte count in Wistar rat at 10 mg/kg administered via oral gavage measured after 72 hrs. The class given is functional. Set-up: scale not given: the % may be the effect or the level left. An outline of the steps: as §2

Sphingosine 1-phosphate receptor 1, sequence (P21453 whole entry): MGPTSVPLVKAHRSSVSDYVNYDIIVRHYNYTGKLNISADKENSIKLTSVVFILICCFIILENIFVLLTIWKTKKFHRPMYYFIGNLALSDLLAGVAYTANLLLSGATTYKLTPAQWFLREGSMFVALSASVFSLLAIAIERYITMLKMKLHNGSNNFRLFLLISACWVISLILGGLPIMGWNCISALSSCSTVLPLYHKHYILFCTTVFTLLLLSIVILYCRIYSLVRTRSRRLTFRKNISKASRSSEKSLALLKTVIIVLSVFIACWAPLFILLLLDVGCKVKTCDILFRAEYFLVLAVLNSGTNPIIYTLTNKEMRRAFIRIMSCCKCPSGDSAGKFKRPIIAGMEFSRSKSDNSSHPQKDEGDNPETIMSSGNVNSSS
Sphingosine 1-phosphate receptor 3, sequence (Q99500 whole entry): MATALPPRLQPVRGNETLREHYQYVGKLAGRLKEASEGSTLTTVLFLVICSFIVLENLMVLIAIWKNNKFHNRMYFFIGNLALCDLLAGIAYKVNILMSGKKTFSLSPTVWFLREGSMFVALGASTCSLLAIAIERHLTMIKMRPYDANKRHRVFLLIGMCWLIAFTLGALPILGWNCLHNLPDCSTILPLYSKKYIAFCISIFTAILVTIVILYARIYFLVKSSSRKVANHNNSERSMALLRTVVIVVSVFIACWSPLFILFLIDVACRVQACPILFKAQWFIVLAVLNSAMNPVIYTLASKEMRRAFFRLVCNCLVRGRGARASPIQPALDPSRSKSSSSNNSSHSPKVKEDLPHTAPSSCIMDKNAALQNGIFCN

For the compound `CCc1cc(-c2noc(-c3cc(CC(C)C)nc(OC)c3)n2)cc(C)c1OC[C@@H](O)CNC(=O)CO`, the EC50 in [1] was found to be 27 nM; in data set [3], 0.3 nM. The same compound gave a Time in the data set on Rattus norvegicus [2] of 48 h. For the same compound, the Activity was determined as 57% with Rattus norvegicus [4], 66% in the data set on Rattus norvegicus [5], 59% in the data set on Rattus norvegicus [6] and 59% in the data set on Rattus norvegicus [7].

For `CCc1cc(-c2noc(-c3cc(OC)nc(C4CCCC4)c3)n2)cc(C)c1OC[C@@H](O)CNC(=O)CO`, the 50% effective concentration (EC50) in data set [1] is 71 nM. Besides, the Activity in the data set on Rattus norvegicus [8] came to 20%; in the data set with Rattus norvegicus [4], 62%; with Rattus norvegicus [5], 70%; in the data set on Rattus norvegicus [6], 65%; in the data set with Rattus norvegicus [17] it was 50%. The Ratio is reported as 2.3 in data set [9] and 0.09 in data set [10]. This compound registered a concentration at 96 h in [11] of 68 nM. The Time with Rattus norvegicus [2] worked out at 24 h. Further, the concentration at 24 h in data set [12] came to 1070 nM. The same compound yielded a concentration at 3 h in data set [13] of 2050 nM. In data set [14], the half-life was 18 h. For the same compound, the concentration at 6 h in data set [15] was found to be 1860 nM. The compound also gave a concentration at 144 h in data set [16] of 12 nM.

Turning to `CCc1cc(-c2noc(-c3cc(C)nc(OC(C)C)c3)n2)cc(C)c1OC[C@@H](O)CNC(=O)CO`, the results for the half-maximal effective concentration (EC50) in data set [1] and in [3] were 95 nM and 0.2 nM, respectively. In addition, the Activity is on record as 28% in the data set with Rattus norvegicus [8]; 66% in the data set with Rattus norvegicus [4]; 74% in the data set on Rattus norvegicus [5]; 67% with Rattus norvegicus [6]; 70% in the data set with Rattus norvegicus [17]. The compound further displayed a Time in the data set on Rattus norvegicus [2] of 96 h.

With `CCc1cc(-c2noc(-c3cc(C)nc(OC4CCCC4)c3)n2)cc(C)c1OC[C@@H](O)CNC(=O)CO`, the EC50 in data set [1] was 190 nM; in data set [3], 1 nM. The results for the Ratio in data set [9] and in [10] were 7.5 and 0.12, respectively. Moreover, the concentration at 72 h in [18] amounted to 67 nM. Moreover, the Activity in the data set with Rattus norvegicus [19] is listed as 43%; with Rattus norvegicus [4], 69%; in the data set on Rattus norvegicus [5], 74%; in the data set with Rattus norvegicus [6], 66%. In addition, the Time with Rattus norvegicus [2] came to 24 h. Moreover, the concentration at 24 h in [12] came to 790 nM. Moreover, the concentration at 3 h in [13] stood at 2200 nM. In addition, the half-life in data set [14] was 13 h. Further, in data set [15], the concentration at 6 h was determined as 2040 nM.

For the compound `CCc1cc(-c2noc(-c3cc(C)nc(OC4CCC4)c3)n2)cc(C)c1OC[C@@H](O)CNC(=O)CO`, the EC50 in [1] came out at 110 nM; in [3], 0.3 nM. Also, the Activity in the data set with Rattus norvegicus [8] came to 21%; in the data set with Rattus norvegicus [4], 66%; in the data set with Rattus norvegicus [5], 72%; with Rattus norvegicus [6], 62%; in the data set with Rattus norvegicus [17], 62%. In addition, the Time in the data set with Rattus norvegicus [2] was 96 h.

In the case of `CCc1cc(-c2noc(-c3cc(OC)nc(C4CCC4)c3)n2)cc(C)c1OC[C@@H](O)CNC(=O)CO`, the EC50 in data set [1] worked out at 22 nM; in [3], 0.3 nM. Besides, in the data set on Rattus norvegicus [19], the result was Active. Besides, the Time in the data set with Rattus norvegicus [2] came out at 24 h. The Activity is listed as 56% in the data set on Rattus norvegicus [4], 61% in the data set on Rattus norvegicus [5] and 61% in the data set with Rattus norvegicus [6].

With `CCc1cc(-c2noc(-c3cc(OC)nc(C(CC)CC)c3)n2)cc(C)c1OC[C@@H](O)CNC(=O)CO`, the EC50 in data set [1] amounted to 96 nM; in data set [3] it was 0.4 nM. Besides, the Ratio in data set [9] came out at 0.9; in data set [10], 0.05. The concentration at 72 h in data set [18] was less than 3 nM. The result in the data set on Rattus norvegicus [19] was Active. This compound yielded a Time with Rattus norvegicus [2] of 6 h. In addition, in data set [12], the concentration at 24 h came to 46 nM. Also, the concentration at 3 h in data set [13] amounted to 750 nM. Also, the half-life in data set [14] is 9 h. Further, in [15], the concentration at 6 h is 470 nM. Further, the values for the Activity with Rattus norvegicus [4], in the data set on Rattus norvegicus [5] and in the data set on Rattus norvegicus [6] were 59%, 36% and 59%, respectively.
